Laboratory results as given in ChEMBL document CHEMBL1152681, “Natural and synthetic 2'-hydroxy-chalcones and aurones: synthesis, characterization and evaluation of the antioxidant and soybean lipoxygenase inhibitory activity” (Bioorg Med Chem, 2009).

Columns and labels:
[1] = Antioxidant activity assessed as hydrogen peroxide scavenging activity by peroxyoxalate chemiluminescent method; type: functional
[2] = Inhibition of soybean 5-lipoxygenase by UV-absorbance based enzyme assay; parameters: species or system Glycine max
Outline: (§1)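 Soybean lipoxygenase (enzyme solution 1/9 × 10^-4 w/v in saline) incubated at room temperature with sodium linoleate and compound in DMSO, in Tris buffer pH 9. Conversion to 13-hydroperoxylinoleic acid recorded at 234 nm and compared with a standard inhibitor.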

[3] = tested on: Radical scavenging activity; assay: Antioxidant activity assessed as DPPH radical scavenging activity at 100 uM after 60 mins; type: functional
Outline: (§2)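 DPPH (0.05 mM) in absolute ethanol; compounds in DMSO added to final 0.1 mM. Mixture shaken vigorously and left 20 min or 60 min. Absorbance read at 517 nm and percent activity calculated. Three replicates, averaged.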

[4] = tested on: Radical scavenging activity; assay: Antioxidant activity assessed as DPPH radical scavenging activity at 50 uM after 60 mins; type: functional
[5] = Antioxidant activity assessed as inhibition of AAPH-induced lipid peroxidation at 10 uM by uV spectrophotometry; type: functional
Outline: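 Aqueous linoleic acid dispersion (16 mM, 10 µL) in 0.05 M phosphate buffer pH 7.4, prethermostated at 37 °C. Oxidation started under air with AAPH (40 mM solution, 50 µL) and run with 10 µL compound aliquots. The control contained the same DMSO level. The rate of conjugated diene hydroperoxide formation was followed by the rise in absorbance at 234 nm at 37 °C.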

[6] = tested on: Radical scavenging activity; assay: Antioxidant activity assessed as DPPH radical scavenging activity at 100 uM after 20 mins; type: functional; outline: as §2
[7] = Antioxidant activity assessed as superoxide anion radical scavenging activity at 10 uM; type: functional
Outline: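 Non-enzymatic superoxide generation from PMS/NADH/air-oxygen, measured by NBT reduction. Compounds preincubated 2 min before NADH was added. Mixture of 3 µM PMS, 78 µM NADH and 25 µM NBT in phosphate buffer pH 7.4, incubated 2 min at room temperature. Absorbance read at 560 nm against a PMS-containing blank. Caffeic acid was the standard.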

[8] = Antioxidant activity assessed as hydroxyl radical scavenging activity at 100 uM; type: functional
Outline: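 Fe3+/ascorbic acid-generated hydroxyl radicals detected by the Nash method as formaldehyde formed from DMSO oxidation. The mixture held EDTA 0.1 mM, Fe3+ 167 µM, DMSO 33 mM, test compound 0.1 mM and ascorbic acid 10 mM in 50 mM phosphate buffer pH 7.4. Incubated 30 min at 37 °C, then stopped with CCl3COOH (17% w/v). Trolox was the standard.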

[9] = tested on: Radical scavenging activity; assay: Antioxidant activity assessed as DPPH radical scavenging activity at 50 uM after 20 mins; type: functional
Glycine max = assay: Inhibition of soybean 5-lipoxygenase at 100 uM by UV-absorbance based enzyme assay; outline: as §1

IC50 [1]	IC50 [2]	inhibition (Glycine max)	Structure (SMILES)	Activity [3]	Activity [4]	inhibition [5]	Activity [6]	Activity [7]	Activity [8]	Activity [9]
599 µM	100 µM	–	COc1ccccc1/C=C/C(=O)c1ccccc1O	57.7%	0%	43.1%	11.8%	92.1%	100%	0%
76 µM	–	0%	O=C(/C=C/c1ccc(O)c(O)c1)c1c(O)cc(O)cc1O [3,4,2',4',6'-PENTAHYDROXYCHALCONE]	94.9%	–	0%	100%	–	–	–
–	–	0%	COc1cc(OC)c2c(c1)O/C(=C\c1ccc(C)cc1)C2=O	29.2%	0%	72%	8.5%	97.4%	100%	0%
–	40 µM	–	CC(Cc1ccc(O)c(O)c1)C(C)Cc1ccc(O)c(O)c1 (stereo unspecified) [NORDIHYDROGUAIARETIC ACID]	83%	83%	–	81%	–	–	84%
44 µM	–	–	COc1ccc(/C=C2\Oc3ccccc3C2=O)cc1OC [3',4'-DIMETHOXY-AURONE]	–	–	53.3%	–	97.4%	76.7%	–
88 µM	–	1.6%	COc1cc(O)c(C(=O)/C=C/c2ccc(OC)c(OC)c2)c(OC)c1	20.8%	0%	73.6%	12.9%	86.8%	42.2%	0%
–	–	–	Cc1c(C)c2c(c(C)c1O)CCC(C)(C(=O)O)O2 (stereo unspecified)	–	–	63%	–	–	73.4%	–
2010 µM	–	32.4%	Cc1ccc(/C=C2\Oc3ccccc3C2=O)cc1	49.2%	29.4%	43.1%	23.9%	68.4%	84.5%	5.6%
228 µM	67.5 µM	–	COc1ccc(/C=C/C(=O)c2ccccc2O)cc1OC	28.5%	0%	64.6%	6.3%	100%	84.1%	0%
665 µM	53 µM	–	COc1cc(O)c(C(=O)/C=C/c2ccc(C)cc2)c(OC)c1	24.6%	0%	100%	9.6%	100%	100%	0%
16.9 µM	–	–	CC1=C(/C=C/C(C)=C/C=C/C(C)=C/C=C/C=C(C)/C=C/C=C(C)/C=C/C2=C(C)CCCC2(C)C)C(C)(C)CCC1 [BETA CAROTENE]	–	–	–	–	–	–	–
–	600 µM	–	O=C(O)/C=C/c1ccc(O)c(O)c1 [CAFFEIC ACID]	–	–	–	–	5.5%	–	–
466 µM	–	39.9%	COc1ccccc1/C=C1\Oc2ccccc2C1=O [(Z)-2'-METHOXYAURONE]	43.1%	0%	71.1%	25%	73.7%	100%	4.2%
500 µM	–	5%	COc1ccc(/C=C/C(=O)c2ccccc2O)cc1	40.8%	0%	61.6%	0%	73.7%	100%	0%
1090 µM	50 µM	–	COc1ccc(/C=C2\Oc3cc(OC)cc(OC)c3C2=O)cc1 [4,4',6-TRIMETHOXY-AURONE]	11.5%	0%	42.6%	0%	63.2%	100%	2.8%
713 µM	56 µM	–	O=C(/C=C/c1ccc(Cl)cc1)c1ccccc1O	40.8%	0%	74.4%	0%	84.2%	100%	0%
–	–	14.1%	COCOc1cc(O)c(C(=O)/C=C/c2ccc(OCOC)c(OCOC)c2)c(OCOC)c1	65.4%	0%	77.1%	42.6%	50%	100%	5.6%
1040 µM	52.5 µM	–	Cc1ccc(/C=C/C(=O)c2ccccc2O)cc1	43.8%	1.5%	49.6%	0%	84.2%	100%	0%
–	–	0%	COCOc1cc(OCOC)c2c(c1)O/C(=C\c1ccc(OCOC)c(OCOC)c1)C2=O	–	–	–	–	–	–	–
1990 µM	–	34.9%	COc1cccc(/C=C2\Oc3ccccc3C2=O)c1 [3'-METHOXY-AURONE]	83.8%	0%	62.3%	87.9%	50%	57.8%	11.1%
456 µM	–	2.3%	COc1ccc(/C=C/C(=O)c2c(O)cc(OC)cc2OC)cc1 [FLAVOKAWAIN A]	40.8%	0%	80.9%	6.3%	50%	78.7%	0%
503 µM	–	20%	COc1cc(O)c(C(=O)/C=C/c2ccccc2OC)c(OC)c1	47.7%	5.9%	68.4%	15.1%	89.5%	0%	9.7%
940 µM	–	36.4%	COc1cccc(/C=C/C(=O)c2ccccc2O)c1	34.6%	0%	75.8%	0%	97.4%	57%	0%
4140 µM	–	26.4%	O=C1/C(=C/c2ccc(Cl)cc2)Oc2ccccc21	76.2%	10.3%	46.4%	49.3%	89.5%	0%	11.1%
291 µM	70 µM	–	COc1ccc(/C=C2\Oc3ccccc3C2=O)cc1 [4'-METHOXY-AURONE]	23.8%	0%	64.6%	5.1%	81.6%	76.4%	13.9%
–	–	0%	O=C1/C(=C/c2ccc(O)c(O)c2)Oc2cc(O)cc(O)c21	97.7%	–	77.8%	84.9%	–	–	–
–	–	7.8%	COc1cc(OC)c2c(c1)O/C(=C\c1ccc(Cl)cc1)C2=O	20.8%	0%	82.9%	6.3%	84.2%	91.5%	0%
2400 µM	100 µM	–	COc1cc(OC)c2c(c1)O/C(=C\c1ccccc1OC)C2=O	30.8%	0%	87.1%	1.8%	55.3%	77.9%	4.2%
657 µM	82 µM	–	COc1cc(O)c(C(=O)/C=C/c2ccc(Cl)cc2)c(OC)c1	46.9%	0%	42.7%	15.1%	100%	100%	0%

Structure (SMILES)	IC50 [1]	IC50 [2]	inhibition (Glycine max)	Activity [3]	Activity [4]	inhibition [5]	Activity [6]	Activity [7]	Activity [8]	Activity [9]
O=c1c(O)c(-c2ccc(O)c(O)c2)oc2cc(O)cc(O)c12 [QUERCETIN]	162 µM	–	–	–	–	–	–	–	–	–
